# Screens: PubChem BioAssay, several laboratories
# An excerpt weighted towards active compounds, which were near 1.8% of everything screened.
# LANA-H2B inh = blocks KSHV LANA binding to histone H2A/H2B. Q9QR71. cell-free LANA-H2A/H2B peptide, fluorescence polarization. inhibition, % (no concentration beside the values). 320,000 compounds, 0.6% hits; in the data active = inhibition mostly above about 10%, no sharp cut-off; inactive = mostly below about 6.7%
# HDAC3 inh = inhibitors of human histone deacetylase 3; O15379; recombinant HDAC3, fluorogenic peptide/trypsin coupled, fluorescence; inhibition, % at 8.3 µM; 320,000 compounds, 0.15% hits; AID 2718; in the data active = inhibition above about 26%, passing the limit was not always enough; inconclusive = no clear call, values can overlap the other calls
# ATG4B inhibitor = ATG4B (human) cysteine protease inhibition; 340,000 compounds, 0.51% hits; Q9Y4P1; AID 504462; ATG4B cleavage of LC3-PLA2, NBD-HPC fluorescence, 1 h; inhibition, % at 8.33 µM; in the data active = inhibition above about 40%
# Target sequence (Q9Y4P1 whole entry, looked up): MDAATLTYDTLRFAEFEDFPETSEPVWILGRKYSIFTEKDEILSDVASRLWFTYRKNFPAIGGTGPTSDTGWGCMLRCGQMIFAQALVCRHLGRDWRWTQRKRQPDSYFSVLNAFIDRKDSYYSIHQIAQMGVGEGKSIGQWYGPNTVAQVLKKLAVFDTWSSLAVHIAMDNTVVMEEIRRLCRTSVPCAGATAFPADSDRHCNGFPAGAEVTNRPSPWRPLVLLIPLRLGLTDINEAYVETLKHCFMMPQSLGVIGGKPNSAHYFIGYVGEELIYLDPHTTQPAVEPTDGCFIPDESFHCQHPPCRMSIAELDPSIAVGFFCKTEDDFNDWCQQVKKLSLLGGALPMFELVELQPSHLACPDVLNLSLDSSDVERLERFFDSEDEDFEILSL
# A1 inh = inhibitors of the anti-apoptotic protein A1, read as caspase activation; MEF A1-2A-BIM cells, Caspase-Glo 3/7 luminescence, 3 h; percent of clofoctol response, vehicle zero; 330,000 compounds, 0.066% hits; caspase activation, % (no concentration beside the values);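 active = over half of replicate activation scores above 10%, or exactly half above 10 with the replicate mean above 10; inconclusive = replicate mean below 10 yet half the replicates above 10; inactive = over half of replicates below 10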
# AI-2 QS mod = modulates the Vibrio harveyi AI-2 quorum sensing system. Vibrio harveyi JMH597 AI-2 luminescence/OD600 ratio, 9 h; hits give low values; strain lacks LuxN and CqsS sensors; 0 = neutral-control median. activity change, % at 7.5 µM. 300,000 compounds, 0.4% hits; in the data active = activity change below about -75%, passing the limit was not always enough; inconclusive = no clear call, values can overlap the other calls;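 note: luminescence divided by OD600 gain over 9 h not by final OD600 alone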
# HKDC1 inh = inhibitors of human hexokinase HKDC1; recombinant HKDC1, G6PDH/diaphorase resazurin coupled fluorescence; Q2TB90; 340,000 compounds, 0.16% hits; inhibition, % at 20 µM; AID 493160;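 active = inhibition above about 35% when tested at 20 µM, limit read from the data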;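 note: plate controls were DMSO wells with enzyme for no effect and DMSO wells lacking enzyme for full effect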
#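 Test system: Recombinant HKDC1 (HK5) hexokinase enzyme, produced in-house | Input: HKDC1 at 5 µg/mL | Buffer or medium: Tris pH 8.0 buffer with MgCl2, Tween-20, BSA, BME | Schedule: 90 min reaction incubation at room temperature, dark | Technique: Resazurin-to-resorufin fluorescence via G6PDH and diaphorase coupling, 525/613 nm | Controls: DMSO wells with and without enzyme mix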
# * = called active by the depositor; ? = inconclusive; . = no result shown; + = active, no number.
SMILES,LANA-H2B inh,HDAC3 inh,ATG4B inhibitor,A1 inh,AI-2 QS mod,HKDC1 inh
CC(C)(C)OC(=O)NCCCC[C@H](NC(=O)c1[nH]cnc1C(=O)N[C@@H](Cc1ccccc1)C(=O)OCc1ccccc1)C(=O)OC(C)(C)C,0,38*,-13,1,.,1
CCN(Cc1ccccc1)S(=O)(=O)CCNC(=O)c1ccccc1,1,6,0,0,14,-2
Cc1cc(C)c(C(=O)c2ccccc2)c(C)c1,.,.,-1,.,.,-4
O=C(CSc1ncnc2ccccc12)NCc1ccco1,3,1,-7,0,13,-6
COCOc1ccc(/C=C/C(=O)c2c(OCOC)cc(OCOC)c(CC=C(C)C)c2O)cc1OCOC,-3,2,-13,-1,9,1
CCOC(=O)c1cnc2ccccc2c1Nc1ccc2c(c1)OCCO2,16*,-10,8,1,0,-1
CCOC(=O)N1CC(C)N(CC(O)CN2CCOCC2)CC1C (stereo not given),.,.,1,.,.,5
CN(C)S(=O)(=O)c1cccc(N=C2NN=C(c3ccccc3)CS2)c1,44*,9,-26,0,.,-281
O=C(COC(=O)c1ccccc1Br)NC(=O)NCc1ccccc1,1,5,-5,0,.,4
CC(=O)Nc1ccc(SC[C@H](C)CN2CC[C@H](O)CCC2=O)cc1,-1,0,-9,0,.,-6
CN(C(=O)CSc1ncnc2ccccc12)C1CCCCC1,.,.,0,.,.,-2
COc1ccc(C2C(C(C)=O)=C(Nc3ccccc3)CC(C)(O)C2C(C)=O)cc1OC (stereo not given),-8,3,-5,0,15,15
O=C(CCl)Nc1ccc(S(=O)(=O)Nc2nccs2)cc1,3,-1,-17,1,-26,-2
CN(C)S(=O)(=O)c1ccc(NC(=O)/C=C/c2ccccc2Cl)cc1,.,.,7,0,-93*,-1
CCN(C(=O)COC(=O)/C=C/c1c(C)nn(-c2ccccc2)c1C)c1c(N)n(Cc2ccccc2)c(=O)[nH]c1=O,.,.,-9,.,.,3
CN(C)/C(=N\S(=O)(=O)c1ccccc1)c1ccc(F)cc1,16*,1,1,0,0,-5
Cc1nc(SCC(=O)N2CCNC2=O)c2ccccc2n1,21*,3,-3,-1,.,-3
CC(=O)N(CC(=O)N(CC(=O)O)c1ccc(Cl)cc1)c1ccc(Cl)cc1,.,.,-9,.,.,-8
Cc1cc(C)nc(SC2CC(=O)N(c3ccc(C)c(C)c3)C2=O)n1 (stereo not given),16*,-2,0,0,15,-4
O=C(c1cc(C(=O)N2CCCC2)cc([N+](=O)[O-])c1)N1CCCC1,-5,9,0,0,15,3
COc1ccc(-c2cc(=O)oc3c(C)c(OC(=O)c4cccs4)ccc23)cc1,-2,-5,3,17*,10,-2
O=C(c1ccc(Br)cc1)c1cc2ccc(O)cc2oc1=O,4,-7,4,-12,30,0
OCCC1CN(Cc2cccc3nonc23)CCN1C1CCCCC1 (stereo not given),-2,-2,1,0,41,1
Cn1ncc([N+](=O)[O-])c1C(=O)Nc1ccccc1Cl,13*,3,-1,0,13,-5
CC(=O)c1ccc2c(c1)C1C=CCC1C(c1ccc(S(=O)(=O)N3CCOCC3)cc1)N2 (stereo not given),1,-1,-5,1,.,10
SMILES,LANA-H2B inh,HDAC3 inh,ATG4B inhibitor,A1 inh,AI-2 QS mod,HKDC1 inh
Oc1c(N=NC(=S)Nc2ccccc2F)c2ccccc2n1Cc1ccc(Cl)cc1,21*,-1,2,0,6,-7
Cc1cc(Br)ccc1NC(=O)CCSc1ccccc1,-4,5,-2,0,24,-2
O=[N+]([O-])c1cc2no[n+]([O-])c2cc1N1CCCCC1,.,.,5,.,.,0
CCc1nnc(NC(=O)CCC(=O)Nc2ccc(C)cc2)s1,-3,1,-4,1,7,-9
NC(=O)COc1ccc(C2c3c(oc4ccccc4c3=O)C(=O)N2CC2CCCO2)cc1 (stereo not given),197*,-1,3,2,-2,-13
Cc1cc(-c2csc(N)n2)c(C)n1CCC(C)C,14*,-6,0,0,16,2
O=S(=O)(NC1CCCCCC1)c1cccc2cccnc12,182*,2,1,1,3,1
CC1CN(CC(=O)Nc2ccc([N+](=O)[O-])cc2Br)CC(C)O1 (stereo not given),+,-2,3,0,19,-3
O=C(Nc1ncccc1O)c1ccc2c(c1)OCO2,-3,86*,6,-4,16,-7
CC(C)(C)OC(=O)NCCCC[C@H](NC(=O)c1[nH]cnc1C(=O)Nc1ccc(Cl)cc1)C(=O)OC(C)(C)C,-2,?,-12,1,0,1
Cc1ccc(S(=O)(=O)N2CCN(C(=O)C3CC3C)CC2)c(C)c1 (stereo not given),0,4,-2,0,-4,-3
O=C(/C=C/c1ccccc1)NCCC1=CCCCC1,-4,14,2,-1,-86*,-7
CCN(CC)/C(Sc1ccccc1)=C(\C(Cl)=C(Cl)Cl)[N+](=O)[O-],70*,5,-5,0,-40,-6
COc1ccc(NC(=O)C2OC3OC(C)(C)OC3C3OC(C)(C)OC23)cc1 (stereo not given),27*,0,2,1,27,-7
O=C(Cc1ccc(NC(=O)C2CCN(C(=O)C3CCC3)CC2)cc1)Nc1cccc(C(=O)N2CCCCC2)c1,.,.,-6,.,.,-1
COc1ccc(-c2cc3ccccc3oc2=O)cc1NC(=S)NC(=O)c1ccc2c(c1)OCCO2,2,0,6,26*,11,14
Cc1cccc(C)c1NC(=O)CN(C)C(=O)CC1Sc2ccccc2NC1=O (stereo not given),2,0,-5,1,10,4
CC(C)C[C@@H](CNCC(=O)[C@H](CC(=O)O)NC(=O)c1[nH]cnc1C(=O)N[C@H](CN)CC(C)C)NC(=O)c1nc[nH]c1C(=O)N[C@@H](Cc1ccccc1)C(=O)O,.,.,2,.,.,18
Cc1nonc1C(=O)N/N=C/c1ccc([N+](=O)[O-])o1,-6,2,-5,-1,-96*,5
CC1(c2ccc(Cl)cc2)NC(=O)N(CC(=O)NCc2ccc(F)cc2)C1=O (stereo not given),-1,-11,-2,0,28,-4
Cc1ccc2c(c1)N(C(C)C(=O)NCc1cccs1)C(=O)CO2 (stereo not given),20*,2,1,-1,28,4
